PubChem BioAssay
The source made the active and inactive calls.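 The calls were made as follows: active = duplicate-averaged activation above buffer control mean plus 5 SD of those controls; inactive = the rest.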

test: thallium flux activation in parental CHO cells, counter-screen for KCNQ1 potentiator project (AID 493006); conditions: parental CHO-K1 cells, FluxOR thallium flux, at 10 µM; stronger effect = higher value;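 as to activation: fluorescence ratio of max minus min over baseline after K+ and Tl+ depolarization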
Summary of the method: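 Benchmarks – buffer and R-L3 controls · Assay system – untransfected host CHO-K1 cells with FluxOR thallium dye · Measure – fluorescence change ratio scaled 0% buffer, 100% R-L3 · Technique – kinetic thallium-flux fluorescence · Timing – overnight 37 °C plating, 90 min RT dye, 20 min compound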

| SMILES | outcome | activation |
| --- | --- | --- |
| CC(=O)OC(C)(C)/C=C/C(=O)C(C)(O)C1[C@H](O)C[C@@]2(C)C3CC=C4C(CC[C@@H](O)C4(C)C)[C@]3(CO)C(=O)C[C@]12C (some centres undefined) | inactive | – |
| Cc1ccccc1-n1c(O)c(/C=N/N2CCOCC2)c(=O)[nH]c1=S | inactive | – |
| Cc1ccc(/C=C2/C(=O)NC(=O)N(CCc3ccc(F)cc3)C2=O)o1 | inactive | – |
| Cc1ccccc1CC(=O)N(CCN(C)C)CC1CCCN(Cc2ccccc2F)C1 (centres undefined) | inactive | – |
| CC1(C)CSC(=NCc2ccccc2)N1 | inactive | – |
| COc1ccc(C2NCc3ccc4c(c3-n3cccc32)OCO4)cc1O (centres undefined) | inactive | – |
| COc1cccc(CC(=O)N2CCN(Cc3cccc(Cl)c3)CC2)c1 | inactive | – |
| COc1ccc(C(=O)OC2CC[C@@]3(C)C4CCC5[C@]6(O)CC(O)[C@@]7(O)C(CN8CC(C)CCC8[C@@]7(C)O)[C@]6(O)C[C@@]53O[C@]24O)cc1OC (some centres undefined) | inactive | – |
| CC/C(=C\C=C\[C@@H]1C=C[C@@H]2CCC[C@H]2[C@@H]1C(=O)c1ccc[nH]1)[C@@H]1O[C@@H]([C@@H](C)C(=O)O)CC[C@@H]1C | – | 499% (active) |
| CC(=NCc1ccc(F)cc1)c1c(O)n(C)c(=O)n(C)c1=O | – | 144% (active) |
| O=C1NC(=O)N(Cc2ccc(F)cc2)C(=O)/C1=C/c1cccs1 | inactive | – |
| Cn1cccc1/C=C1/C(=O)NC(=S)N(Cc2ccc(F)cc2)C1=O | inactive | – |
| c1ccc2c(c1)Sc1ccccc1N2CC1CN2CCC1CC2 (centres undefined) | inactive | – |
| C/C1=C\[C@@H](C)C/C=C/[C@H]2[C@@H]3O[C@]3(C)[C@@H](C)[C@H]3[C@H](Cc4c[nH]c5ccccc45)NC(=O)[C@]32C(=O)/C=C/C(=O)[C@@H]1O | inactive | – |
